Data reported in ChEMBL document CHEMBL1255528, “Chemical investigation of drug-like compounds from the Australian tree, Neolitseadealbata” (Bioorg Med Chem Lett, 2010).
Structures can show the parent of a compound that is named as a salt.

What was measured:
[1] = test system: LNCaP; assay: Cytotoxicity against human LNCAP cells after 72 hrs by alamar blue assay; type: functional, cell-based
Outline: (§1)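 Screened across a human panel: A549 lung adenocarcinoma, HeLa cervical adenocarcinoma, MCF-7 breast, LNCaP and PC3 prostate, plus non-cancer HEK 293 embryonic kidney and NFF neonatal foreskin fibroblasts. IC50 reported as mean ± SD of two independent experiments.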

[2] = Cytotoxicity against HEK cells after 72 hrs by alamar blue assay; type: cell-based; settings: Homo sapiens, HEK293, 72 h; outline: as §1
[3] = test system: PC-3; assay: Cytotoxicity against human PC3 cells after 72 hrs by alamar blue assay; type: functional, cell-based; settings: PC-3, 72 h; outline: as §1
[4] = test system: MCF7; assay: Cytotoxicity against human MCF7 cells after 72 hrs by alamar blue assay; type: functional, cell-based; settings: MCF7, 72 h; outline: as §1
[5] = test system: NFF; assay: Cytotoxicity against human NFF after 72 hrs by alamar blue assay; type: cell-based; outline: as §1
[6] = test system: HeLa; assay: Cytotoxicity against human HeLa cells after 72 hrs by alamar blue assay; type: functional, cell-based; outline: as §1
[7] = test system: A549; assay: Cytotoxicity against human A549 cells after 72 hrs by alamar blue assay; type: functional, cell-based; settings: A549, 72 h; outline: as §1
[8] = Cytotoxicity against HEK cells at 100 uM after 72 hrs by alamar blue assay; type: cell-based, HEK293; settings: human; for cytotoxicity at 72 h, 100 µM: HEK cells, read-out: INH
Outline: (§2)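 Non-cancer human cell lines, human embryonic kidney 293 (HEK 293) and neonatal foreskin fibroblasts (NFF), screened in parallel with a panel of five cancer lines. Growth inhibition is reported as percent inhibition at a single test concentration of 100.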

[9] = test system: MCF7; assay: Cytotoxicity against human MCF7 cells at 100 uM after 72 hrs by alamar blue assay; type: functional; settings: MCF7, 72 h
Outline: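 Single-concentration screen on MCF-7 breast cancer cells within the same human cell-line panel. Percent growth inhibition calculated at the one test concentration rather than as an IC50.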

[10] = (§3) Cytotoxicity against human NFF at 100 uM after 72 hrs by alamar blue assay; type: cell-based; settings: NFF cells, read-out: INH; outline: as §2
[11] = test system: NFF; assay: as §3; type: cell-based; settings: nff, 72 h, 100 µM; outline: as §2

## Oc1ccc2c(c1)-c1c3c(cc4c1[C@@H](C2)NCC4)OCO3
[1]
  IC50: 13.8 µM
[2]
  IC50: 59.7 µM
[3]
  IC50: 23 µM
[4]
  IC50: 27.4 µM
[5]
  IC50: 42.6 µM
[6]
  IC50: 4 µM
[7]
  IC50: 28.2 µM

## CN1CCc2cc3c(c4c2[C@H]1Cc1ccccc1-4)OCO3
[1]
  IC50: 12.7 µM
[2]
  IC50: 15.9 µM
[3]
  IC50: 7.7 µM
[4]
  IC50: 17.7 µM
[5]
  IC50: 15.2 µM
[6]
  IC50: 16.6 µM
[7]
  IC50: 3.4 µM

## COc1cc2c(cc1O)C[C@@H]1NCCc3cc4c(c-2c31)OCO4
[1]
  IC50: 27.4 µM
[8]
  cytotoxicity at 72 h, 100 µM: 55%
[3]
  IC50: 36.4 µM
[5]
  IC50: > 100 µM
[9]
  inhibition at 100 µM: 52%
[6]
  IC50: 28.1 µM
[7]
  IC50: 16 µM

## COc1cc2c(cc1O)C[C@@H]1NCCc3cc(O)c(OC)c-2c31
[1]
  IC50: > 100 µM
[2]
  IC50: > 100 µM
[3]
  IC50: > 100 µM
[4]
  IC50: > 100 µM
[5]
  IC50: > 100 µM
[6]
  IC50: > 100 µM
[7]
  IC50: > 100 µM

## COc1cc2c(cc1O)C[C@H]1c3c(cc(O)c(OC)c3-2)CCN1C
[1]
  IC50: > 100 µM
[2]
  IC50: > 100 µM
[3]
  IC50: > 100 µM
[4]
  IC50: > 100 µM
[5]
  IC50: > 100 µM
[6]
  IC50: > 100 µM
[7]
  IC50: > 100 µM

## COc1ccc2c(c1O)[C@H](Cc1ccc(O)cc1)NCC2
[1]
  IC50: > 100 µM
[2]
  IC50: > 100 µM
[3]
  IC50: > 100 µM
[4]
  IC50: > 100 µM
[5]
  IC50: > 100 µM
[6]
  IC50: > 100 µM
[7]
  IC50: > 100 µM

## COc1ccc2c(c1O)[C@H](Cc1ccc(O)cc1)N(C)CC2
[1]
  IC50: > 100 µM
[2]
  IC50: > 100 µM
[3]
  IC50: > 100 µM
[4]
  IC50: > 100 µM
[5]
  IC50: > 100 µM
[6]
  IC50: > 100 µM
[7]
  IC50: > 100 µM

## C[N@@+]1([O-])CCc2cc3c(c4c2[C@H]1Cc1ccccc1-4)OCO3 (stereo in doubt; 3)
[1]
  IC50: > 100 µM
[8]
  cytotoxicity at 72 h, 100 µM: 61%
[3]
  IC50: > 100 µM
[10]
  cytotoxicity at 72 h, 100 µM: 83%
[4]
  IC50: > 100 µM
[6]
  IC50: > 100 µM
[7]
  IC50: > 100 µM

## C[N@@+]1([O-])CCc2cc3c(c4c2[C@H]1Cc1ccccc1-4)OCO3.O=C(O)C(F)(F)F (stereo in doubt; 4)
[8]; hek293, 72 h, 100 µM, 72 h
  inhibition (INH): 49%
[11]
  inhibition (INH): 66%

## CC(=O)O[C@H]1C(=O)[C@@]2(C)[C@H]([C@H](OC(=O)c3ccccc3)[C@]3(O)C[C@H](OC(=O)[C@H](O)[C@@H](NC(=O)c4ccccc4)c4ccccc4)C(C)=C1C3(C)C)[C@]1(OC(C)=O)CO[C@@H]1C[C@@H]2O [PACLITAXEL]
[2]
  IC50: 0.0039 µM
[4]
  IC50: 0.0044 µM
[5]
  IC50: 0.0047 µM
[6]
  IC50: 0.0089 µM
[7]
  IC50: 0.0038 µM

## CC[C@]1(O)C[C@H]2CN(CCc3c([nH]c4ccccc34)[C@@](C(=O)OC)(c3cc4c(cc3OC)N(C=O)[C@H]3[C@@](O)(C(=O)OC)[C@H](OC(C)=O)[C@]5(CC)C=CCN6CC[C@]43[C@@H]65)C2)C1 [VINCRISTINE SULFATE]
[1]
  IC50: 0.0029 µM
[3]
  IC50: 0.011 µM
